The sample as a whole holds a higher share of hits than the screen did.
XBP1 UPR activ: activators of adaptive XBP1 UPR arm, primary screen, cell-based, CHO-XBP1 luciferase reporter, luminescence, uHTS; IRE1-XBP1 UPR activation; percent of tunicamycin response, DMSO as zero; activation, % at 20 µM; 330,000 tested, 0.33% active; AID 463104, 2010;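 active means versus positive control, 20 µM dose yields 30% or more activation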;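 further: 100% = tunicamycin at 10 µg/mL and 0% = DMSO only wells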
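Material – CHO cell line with stable XBP1 luciferase reporter · Buffer or medium – F12 plus 10% FBS · Compound – single point, 20 µM final compound, 1% DMSO · Schedule – 16-18 h cell attachment at 37 °C, then 6 h compound exposure · Signal – Steady-Glo luminescence read · Benchmarks – high control tunicamycin 10 µg/mL final, low control DMSO vehicle only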
TbMetRS inhib: T. brucei MetRS inhibitors, primary screen, biochemical, luminescence | methionyl-tRNA synthetase (Trypanosoma brucei brucei) | purified T. brucei MetRS, ATP depletion, Kinase-Glo luminescence | inhibition, % at 11.9 µM | 360,000 tested, 0.4% active | AID 624268, 2012;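 active means inhibition above a per-plate cutoff of the control wells' mean inhibition plus 3 SD, cut at about 5.5% in these data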;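 further: 0% = DMSO wells median and 100% = median of wells with control inhibitor compound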
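Dosing: 11.9 µM compound single dose, 0.9% DMSO; Assay system: purified T. brucei MetRS enzyme; Measured by: Kinase-Glo luciferase luminescence reporting remaining unconsumed ATP; Schedule: 15 min plus 2 h at 25 °C.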
UPR CHOP act: activators of apoptotic CHOP UPR arm, primary screen, cell-based, CHO-CHOP luciferase reporter, luminescence, uHTS | UPR activation; percent of tunicamycin response over DMSO baseline | activation, % at 10 µM | 330,000 tested, 0.34% active | AID 449763, 2010;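 active means at 10 µM dose, activation of 40% or more, normalized to positive control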;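 further: 100% = tunicamycin at 10 µg/mL and 0% = DMSO alone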
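System: CHO CHOP reporter cells. Amount: 500 cells per well. Buffer or medium: F12 medium, 10% FBS. Compound dosing: one dose, 10 µM in 0.5% DMSO. Incubation: 6 h compound exposure at 37 °C after overnight seeding. Technique: Steady-Glo luciferase luminescence. Benchmarks: tunicamycin and DMSO controls.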
V-ATPase pH: regulators of yeast V-ATPase proton pumping, primary screen, pHLuorin cytosolic pH fluorescence; S. cerevisiae; 350,000 tested, 0.37% active; response, % at 10 µM; AID 504577, 2011; in the data active means response mostly above about 7.3%, no sharp cut-off; inactive means mostly below about 5.4%; further: actives read high
CHOP inhibitor: inhibitors of CHOP promoter induction, primary screen, cell-based, unfolded protein response, luciferase reporter. AID 2732, 2010. 220,000 tested, 3.8% active. inhibition, % at 10 µM. CHO-K1 CHOP-promoter luciferase, tunicamycin-induced, 15-18 h;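 active means compounds that reduced the stress-induced luciferase reporter signal by more than about 70% of percent inhibition, limit read from the data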;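 further: 0% = tunicamycin plus vehicle and 100% = wells without tunicamycin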
* hit, by the source's call; . = not tested or not shown; ! = not active in a repeat.

SMILES	XBP1 UPR activ	TbMetRS inhib	UPR CHOP act	V-ATPase pH	CHOP inhibitor
CCOC(=O)c1cc(-c2ccccc2)n(CC(=O)Nc2ccc(OCC)cc2)c1C	-0.7	-0.4	-1.4	2.7	80.2*
O=C(NC(=S)NC1CCCC1)c1ccccc1Br	4.1	0.1	3.6	-0.4	82.5*
CCOc1cc(C2c3c(oc4cc(C)c(Cl)cc4c3=O)C(=O)N2Cc2ccco2)ccc1O (stereo not drawn)	8.9	0.4	7.1	2.5	95.8*
O=C(NCc1cccnc1)c1ccc2sc([C@H]3C[C@H](O)[C@@H](CO)O3)nc2c1	.	-0.3	.	.	.
Cn1c(C2CCCCC2)nc2c1c(=O)[nH]c(=O)n2Cc1ccccc1	2.1	0.7	-1.3	-2.2	71.5*
CC1CC(C)(C)Nc2ccc(N=O)cc21 (stereo not drawn)	.	-0.2	.	-1.3	95.7*
CCCCC(=O)N(C)c1c(CC)nc2c(OCc3cccc(Cl)c3)cccn12	.	-0.3	.	.	.
COc1ccc(N2CCN(C(c3cccs3)C(C)NC(=O)C(=O)N3CCCCC3)CC2)cc1 (stereo not drawn)	-6.7	0.3	1.6	3.3	.
Cn1cc(Cl)c(C(=O)Nc2cccc(Cl)c2Cl)n1	1.2	-0.3	5.1	1.7	75.2*
COc1cccc(NC(=O)C(=O)N/N=C/c2cc(C)n(-c3ccc(Cl)c(Cl)c3)c2C)c1	3.3	-1.7	2.8	.	78.3*
O=C(COC(=O)CCSc1ccccc1Cl)Nc1ccc(F)cc1F	-5.4	-0.5	1.3	-2.7	71.8*
Cc1ccc(S(=O)(=O)CCC(=O)OCC(=O)N2CCN(S(=O)(=O)c3ccccc3)CC2)cc1	-0.9	-0.2	-1.3	1.3	.
COc1ccc(NC(=O)CC2C(=O)N(C)C(=S)N2Cc2cccs2)cc1 (stereo not drawn)	0.0	0.1	-0.3	0.9	-3.5
Cc1cccc(NC(=S)N=Nc2c(O)[nH]c3ccccc23)c1	0.5	0.3	15.8	2.5	87.0*
O=c1c2ccccc2sn1-c1ccc(F)cc1	-2.2	-0.4	11.3	-1.7	.
CCOC(=O)CSc1c(-c2ccccc2)c2cc(Cl)ccc2[nH]c1=O	-1.5	-0.1	4.3	-5.7	90.7*
Cc1ccc(S(=O)(=O)N2CC3(O)CN(C(=O)OC(C)C)N(C(=O)OC(C)C)CC3(OC(=O)NCc3ccco3)C2)cc1 (stereo not drawn)	.	0.0	.	0.8	.
O=C1NN(c2ccccc2)C(=O)/C1=C/c1ccc(-c2ccc(C(=O)O)cc2)o1	-3.0	-0.2	2.3	-2.7	.
COc1ccc(NS(=O)(=O)c2ccc(Cl)c(NC(=O)c3ccccc3F)c2)cc1	1.1	-0.1	0.3	2.1	.
COc1cc(NC(=O)c2ccc(Cl)cc2Cl)ccc1-c1cc2ccccc2oc1=O	40.0*	-0.1	10.8	-0.6	26.4
[O-]C1=N[N+](=C(c2ccccc2)c2ccccc2)C1	.	-0.2	.	-0.3	.
CC(=O)c1ccc(NC(=O)COC(=O)c2ccccc2Nc2ccccc2)cc1	-1.8	-1.0	-0.6	0.6	57.4
CC(=O)c1cc(-c2ccccc2)n(CC(=O)NC2CCCC2)c1C	-0.3	-0.3	-1.2	3.7	10.5
O=c1/c(=C\c2ccc(O)cc2)sc2nc(-c3ccccc3)c(-c3ccccc3)n12	0.0	-0.4	3.0	-1.2	91.4*
Cc1ccsc1/C=C1\CCc2ccccc2C1=O	-3.8	-2.2	-4.8	1.2	76.9*
SMILES	XBP1 UPR activ	TbMetRS inhib	UPR CHOP act	V-ATPase pH	CHOP inhibitor
CCCCOCCCNC(=O)C[C@@H]1C[C@@]2(C(=O)OC)CCCCC=C2N(Cc2cccc3ccccc23)C1=O	.	-0.7	.	.	.
O=C(/C=C/c1ccc(Cl)cc1)NC(=S)Nc1ccc(NC(=O)c2ccco2)cc1	.	-1.3	.	-3.2	-12.7
CC(C)C(C)NC(=O)CSc1nnc(-c2c[nH]c3ccccc23)o1 (stereo not drawn)	-2.4	3.5	4.0	-3.1	13.0
CCCC(c1nnnn1C(C)(C)CC)N(Cc1ccco1)Cc1cc2ccc(OC)cc2[nH]c1=O (stereo not drawn)	.	-1.2	.	5.7	90.6*
COc1ccc(NC(=O)CSc2nnnn2C)cc1	0.7	-0.3	1.7	0.6	-22.1
CCN(Cc1ccccc1)N=Nc1ccccc1	.	-0.1	.	0.3	.
O=C1c2ccccc2C(c2nnnn2Cc2ccccc2)N1C1CC1 (stereo not drawn)	.	-0.6	.	.	.
Cn1c(=O)c2c(SC3CCCC3)nc(C3CC3)nc2n(C)c1=O	10.6	-1.0	0.6	0.6	79.9*
CCCCCCc1cc2cc(C(=O)Nc3ccccc3)c(=O)oc2cc1O	7.0	-0.7	14.0	-6.6	70.9*
Cc1ccc(C(C)C)c(OCC(=O)Nc2ccccc2N2CCN(C)CC2)c1	-1.9	-1.2	-9.7	0.3	77.5*
CCc1nonc1NC(=O)c1oc2ccccc2c1C	-0.3	-0.5	2.0	1.0	.
COc1ccc(N2CCN(c3cc(C(=O)NC4CCCCC4)ncn3)CC2)cc1OC	.	-0.2	.	.	.
CC(Oc1ccccc1F)C(=O)Nc1ccc2ccccc2c1 (stereo not drawn)	1.6	-0.3	0.6	0.2	88.0*
O=C(c1ccc(COc2ccccc2Cl)o1)N1CCN(Cc2ccc3c(c2)OCO3)CC1	-2.5	0.9	-0.9	-1.0	73.0*!
N#CC1=C(N)N2C(=C(C#N)C13CCN(Cc1ccccc1)CC3)Nc1ccccc12	0.6	-0.4	-1.2	-2.2	-13.0
Cc1cccc(C)c1NC(=O)CN1CCNCC1	0.3	-0.7	-2.1	5.5	87.0*
COc1cccc(-c2cc(C(F)(F)F)nc(NCc3ccco3)n2)c1	0.2	0.0	0.0	5.0	70.7*
CCCc1ccc(OC(=O)c2ccc(O)cc2Cl)cc1	3.7	-0.3	5.5	-1.2	87.1*
COc1cccc(N(C(=O)Cn2nnc(-c3cccs3)n2)C(C(=O)NC(C)C)c2ccc(C)o2)c1 (stereo not drawn)	-3.2	-0.1	-3.1	-6.9	92.7*
O=C(C1CCCO1)N1CCN(S(=O)(=O)c2ccc(Cl)cc2)CC1 (stereo not drawn)	-3.3	-0.4	-0.6	2.8	.
COC(=O)c1ccccc1NC(=O)c1sc(N)nc1C	11.3	-0.6	-2.9	-2.0	7.7
Cn1c(N)c(C(=O)CSc2nnc(-c3c[nH]c4ccccc34)n2C2CC2)c(=O)[nH]c1=O	1.8	-0.1	1.3	0.5	.
Cc1ccc(-c2cc(C(=O)O)c3cc(Br)ccc3n2)o1	-0.9	0.5	0.8	0.5	16.5
CCn1cc(C(=O)OCC(=O)OC2CC(C)CCC2C(C)C)c(=O)c2ccc(C)nc21 (stereo not drawn)	0.9	1.1	-0.2	2.4	88.6*
C=CCc1cccc(/C=N/NC(=O)CNc2ccccc2OC)c1O	0.5	-0.3	-0.3	-4.9	88.6*
Cn1c(SCC(=O)Nc2ccc3c(c2)oc2ccccc23)nnc1-c1ccccc1	-1.8	0.0	0.3	-1.3	87.5*

Bioassay records from PubChem.
